IC50, CC50 and selectivity ratio data for seven compounds are collected here from ChEMBL document CHEMBL1151977, “Antiviral constituents against respiratory viruses from Mikania micrantha” (J Nat Prod, 2009).

The test system of data set [1] is Respiratory syncytial virus. Put plainly: Antiviral activity against Respiratory syncytial virus infected in human Hep2 cells assessed as inhibition of virus-induced cytopathogenic effect by plaque reduction assay. In kind it is functional, organism-based. Particulars: HEp-2.
The nature of data set [2]: Cytotoxicity against human Hep2 cells. The following applies: read-out: TC50 (the source's name). In kind it is cell-based, HEp-2.
Data set [3] in a line: Therapeutic index, ratio of TC50 for human Hep2 cells to IC50 for Respiratory syncytial virus infected in human Hep2 cells. Type of data set: cell-based, HEp-2. The following applies: read-out: TI. The gist of the method: (§1)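 Antiviral IC50 came from a virus-induced cytopathic effect reduction assay in infected cells. Therapeutic index was calculated as TC50 divided by IC50.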

Another data set deals with Human respirovirus 3. In words: Antiviral activity against Parainfluenza virus type 3 infected in human Hep2 cells assessed as inhibition of virus-induced cytopathogenic effect by plaque reduction assay. Type of data set: functional, organism-based. Particulars: Human respirovirus 3, HEp-2.
The test system of another data set is Influenza A virus. Put plainly: Antiviral activity against Influenza A virus infected in MDCK cells assessed as inhibition of virus-induced cytopathogenic effect by plaque reduction assay. Type of data set: functional, organism-based.
Data set [4] is described as follows: Therapeutic index, ratio of TC50 for human Hep2 cells to IC50 for Parainfluenza virus type 3 infected in human Hep2 cells. In kind it is cell-based, HEp-2. The following applies: read-out: TI. The gist of the method:
as §1

A short description of data set [5]: Cytotoxicity against MDCK cells. Type of data set: cell-based, Canis lupus familiaris. The following applies: dog, read-out: TC50 (the source's name).
Data set [6] is described as follows: Therapeutic index, ratio of TC50 for MDCK cells to IC50 for Influenza A virus infected in MDCK cells. Type of data set: cell-based. Particulars: dog, read-out: TI. The gist of the method:
as §1

In the case of `COc1ccc(-c2oc3cc(OC)c(OC)c(O)c3c(=O)c2O)cc1` [MIKANIN], the values for the concentration for half-maximal inhibition (IC50) (in data set [1]; in the data set with Human respirovirus 3; in the data set with Influenza A virus) were 55.5 µM, 41.6 µM and 167 µM, respectively. In addition, the CC50 is 83.1 µM in data set [2] and 500 µM in data set [5]. Besides, the selectivity ratio in data set [3] stood at 1.5; in data set [4], 2; in data set [6] it was 3.

`C[C@H]1C(=O)O[C@H]2C[C@]3(C)O[C@H]3[C@@H]3O[C@@H]3C3=C[C@@H](OC3=O)[C@@H]21` [DIHYDROMIKANOLIDE]: the half-maximal inhibitory concentration (IC50) (in data set [1]; in the data set with Human respirovirus 3; with Influenza A virus) was 143 µM each time. The CC50 in data set [2] and in data set [5] was 214 µM in each case. Further, the selectivity ratio in data set [3], in data set [4] and in data set [6] was 1.5 each time.

With `COc1ccc(-c2oc3cc(OC)c(OC)c(O)c3c(=O)c2OS(=O)(=O)O)cc1`, the values for the concentration for half-maximal inhibition (IC50) (in data set [1]; in the data set with Human respirovirus 3; in the data set on Influenza A virus) were 79 µM, 19.7 µM and 79 µM, respectively. The CC50 stood at 472 µM in data set [2] and 237 µM in data set [5]. The selectivity ratio in data set [3] was 6; in data set [4] it was 24; in data set [6], 3.

With `CC(=O)O[C@H]1C[C@@H]2O[C@@]2(C)C[C@@H]2OC(=O)[C@H](C)[C@H]2[C@H]2C=C1C(=O)O2`, the half-inhibitory concentration (IC50) was 61.9 µM in data set [1], 186 µM in the data set with Human respirovirus 3 and 186 µM in the data set with Influenza A virus. For the same compound, the CC50 in data set [2] and in data set [5] was 186 µM in each case. Moreover, the selectivity ratio came out at 3 in data set [3], 1 in data set [4] and 1 in data set [6].

As for `C[C@H]1C(=O)O[C@H]2C[C@]3(C)O[C@H]3CCC3=C[C@@H](OC3=O)[C@@H]21`, the IC50 in data set [1] is 37.4 µM; in the data set with Human respirovirus 3 it was 37.4 µM; in the data set with Influenza A virus it was more than 360 µM. In addition, the CC50 in data set [2] and in data set [5] was 600 µM each time. Also, the selectivity ratio was 16 in data set [3], 16 in data set [4] and less than 1.7 in data set [6].

In the case of `CC(C)[C@@H](C)/C=C/[C@@H](C)[C@H]1CC[C@H]2C3=CC[C@H]4C[C@@H](O)CC[C@]4(C)[C@H]3CC[C@]12C`, the values for the IC50 (in data set [1]; with Human respirovirus 3; with Influenza A virus) were 50.5 µM, 50.5 µM and 202 µM, respectively. In addition, the figures for the CC50 in data set [2] and in data set [5] were 303 µM and 405 µM, respectively. Moreover, the selectivity ratio in data set [3] was found to be 6; in data set [4] it was 6; in data set [6], 2.

As for `NC(=O)c1ncn([C@@H]2O[C@H](CO)[C@@H](O)[C@H]2O)n1` [RIBAVIRIN], the half-inhibitory concentration (IC50) in data set [1] came to 10.7 µM; with Human respirovirus 3 it was 10.7 µM; with Influenza A virus it was 42.6 µM. In addition, the CC50 in data set [5] is more than 256 µM.
